This is an account of results in ChEMBL document CHEMBL3297710, “Polyhydroxy cyclohexanols from a Dendrodochium sp. fungus associated with the sea cucumber Holothuria nobilis Selenka” (J Nat Prod, 2014).

One test deals with Trichophyton rubrum. Description: Antifungal activity against Trichophyton rubrum Cmccftla assessed as growth inhibition by automatic microplate reader analysis. In kind it is functional. In short, it runs like this: (§1)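 Broth microdilution growth read by optical density at 630 nm on a microplate reader. MIC80 was taken as the first well showing roughly 80% growth reduction relative to the drug-free well.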

In a further test the test system is Nakaseomyces glabratus. Nature of the test: Antifungal activity against Candida glabrata 537 assessed as growth inhibition by automatic microplate reader analysis. The test is classed as functional. Put shortly: as §1
For a further test, the system named is Aspergillus fumigatus. Nature of the test: Antifungal activity against Aspergillus fumigatus 07544 assessed as growth inhibition by automatic microplate reader analysis. In kind it is functional. In short, it runs like this:
as §1

The test system of the next test is Nannizzia gypsea. Description: Antifungal activity against Microsporum gypseum Cmccfmza assessed as growth inhibition by automatic microplate reader analysis. The test is classed as functional. Put shortly:
as §1

The subject of test [1] is Candida albicans. Description: Antifungal activity against Candida albicans Y0109 assessed as growth inhibition by automatic microplate reader analysis. The test is classed as functional. Put shortly: as §1
A further test relates to Cryptococcus neoformans. Description: Antifungal activity against Cryptococcus neoformans 32609 assessed as growth inhibition by automatic microplate reader analysis. In kind it is functional. In short, it runs like this:
as §1

In the next test the test system is A549. Description: Cytotoxicity against human A549 cells assessed as growth inhibition by MTT assay. In kind it is functional, cell-based. In short, it runs like this: (§2)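 Modified MTT colorimetric assay on human lung adenocarcinoma A549 and human osteosarcoma MG63 cells, with adriamycin as the positive control.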
The subject of test [2] is Candida albicans. Description: Antifungal activity against Candida albicans SC5314 assessed as growth inhibition by automatic microplate reader analysis. In kind it is functional. Put shortly:
as §1

Another test deals with Candida parapsilosis. Description: Antifungal activity against Candida parapsilosis 22019 assessed as growth inhibition by automatic microplate reader analysis. The test is classed as functional. Particulars: Lodderomyces parapsilosis. In short, it runs like this:
as §1

Another test has as its system MG-63. Nature of the test: Cytotoxicity against human MG63 cells assessed as growth inhibition by MTT assay. The test is classed as functional, cell-based. In short, it runs like this: as §2

The structures appear in SMILES notation. Calls of active or inactive are those of the source. No cut-off for these calls is given here. Some results are limits rather than exact numbers.

Turning to `C[C@@H](O)/C=C/C=C/[C@H]1OC[C@H]2[C@@H](O)[C@@H](O)[C@H](O)C[C@@H]21`, the MIC80 in the test with Trichophyton rubrum, with Nakaseomyces glabratus, with Aspergillus fumigatus, in the test on Nannizzia gypsea, in the test on Candida albicans [1] and in the test on Cryptococcus neoformans was greater than 64 µg/mL throughout. Also, the MIC80 with Candida albicans [2] and in the test on Candida parapsilosis was greater than 64 µg/mL in each case. The inhibition result in the test on A549 and in the test on MG-63 was “inactive” in each case.

As for `C/C=C/C=C/C=C/[C@H]1C[C@@H](O)C[C@H](O)[C@@H]1CO`, the MIC80 in the test with Trichophyton rubrum is 8 µg/mL; with Nakaseomyces glabratus, 16 µg/mL; in the test with Aspergillus fumigatus it was greater than 64 µg/mL; in the test on Nannizzia gypsea, 16 µg/mL; in the test on Candida albicans [1], 16 µg/mL; in the test with Cryptococcus neoformans, 8 µg/mL. Also, the MIC80 in the test on Candida albicans [2] and in the test on Candida parapsilosis was 16 µg/mL in each case. For the same molecule, the inhibition entry in the test on A549 and in the test on MG-63 was “inactive” each time.

With `C/C=C/C=C/C=C/[C@H]1C[C@@H](O)[C@H](O)[C@H](O)[C@@H]1CO`, the MIC80 in the test on Trichophyton rubrum was greater than 64 µg/mL; in the test on Nakaseomyces glabratus, greater than 64 µg/mL; with Aspergillus fumigatus it was greater than 64 µg/mL; with Nannizzia gypsea, greater than 64 µg/mL; with Candida albicans [1] it was 16 µg/mL; in the test on Cryptococcus neoformans, greater than 64 µg/mL. In addition, the MIC80 in the test with Candida albicans [2] and in the test on Candida parapsilosis was greater than 64 µg/mL throughout. Further, the inhibition result in the test on A549 and in the test with MG-63 was “inactive” in each case.

Turning to `C/C=C/C=C/C=C/[C@H]1C[C@@H](O)[C@H](O)C(=O)[C@@H]1CO`, the MIC80 in the test with Trichophyton rubrum is 16 µg/mL; in the test with Nakaseomyces glabratus it was 16 µg/mL; in the test on Aspergillus fumigatus it was greater than 64 µg/mL; with Nannizzia gypsea, greater than 64 µg/mL; in the test with Candida albicans [1] it was 16 µg/mL; in the test on Cryptococcus neoformans, 16 µg/mL. For the same molecule, the MIC80 in the test with Candida albicans [2] and in the test on Candida parapsilosis was 16 µg/mL throughout. Besides, the inhibition entry in the test on A549 and in the test with MG-63 was “inactive” in each case.

Regarding `COc1cccc2c1C(=O)c1c(O)c3c(c(O)c1C2=O)C[C@@](O)(C(=O)CO)C[C@@H]3O[C@H]1C[C@H](N)[C@H](O)[C@H](C)O1` [DOXORUBICIN], the IC50 result in the test with A549 is “Not Active”. Moreover, in the test on MG-63, the inhibition result was “inactive”.

In the case of `OC(Cn1cncn1)(Cn1cncn1)c1ccc(F)cc1F` [FLUCONAZOLE], the MIC80 with Trichophyton rubrum was 1 µg/mL; with Nakaseomyces glabratus, 2 µg/mL; in the test on Aspergillus fumigatus it was greater than 64 µg/mL; in the test on Nannizzia gypsea it was 8 µg/mL; in the test on Candida albicans [1], 0.25 µg/mL; in the test on Cryptococcus neoformans it was 1 µg/mL. In addition, the MIC80 is 0.25 µg/mL with Candida albicans [2] and 1 µg/mL in the test on Candida parapsilosis.

Consider `CCC(C)n1ncn(-c2ccc(N3CCN(c4ccc(OCC5COC(Cn6cncn6)(c6ccc(Cl)cc6Cl)O5)cc4)CC3)cc2)c1=O` (configuration not stated) [ITRACONAZOLE], for which the MIC80 in the test on Trichophyton rubrum was 2 µg/mL; with Nakaseomyces glabratus, 2 µg/mL; in the test on Aspergillus fumigatus, 32 µg/mL; with Nannizzia gypsea, 4 µg/mL; with Candida albicans [1], 4 µg/mL; with Cryptococcus neoformans it was 4 µg/mL. For the same molecule, the MIC80 was found to be 4 µg/mL in the test on Candida albicans [2] and 8 µg/mL with Candida parapsilosis.

`CC(=O)N1CCN(c2ccc(OCC3COC(Cn4ccnc4)(c4ccc(Cl)cc4Cl)O3)cc2)CC1` (configuration not stated) [KETOCONAZOLE]: the MIC80 came out at 0.0625 µg/mL in the test on Trichophyton rubrum; 0.125 µg/mL in the test with Nakaseomyces glabratus; 2 µg/mL with Aspergillus fumigatus; 0.125 µg/mL in the test with Nannizzia gypsea; 0.0625 µg/mL in the test with Candida albicans [1]; 0.25 µg/mL with Cryptococcus neoformans. The MIC80 was 0.125 µg/mL in the test on Candida albicans [2] and 0.25 µg/mL with Candida parapsilosis.

Turning to `CN(C/C=C/C#CC(C)(C)C)Cc1cccc2ccccc12` [TERBINAFINE], the MIC80 in the test with Trichophyton rubrum was 1 µg/mL; in the test with Nakaseomyces glabratus, 8 µg/mL; in the test with Aspergillus fumigatus, 4 µg/mL; in the test on Nannizzia gypsea, 0.25 µg/mL; in the test on Candida albicans [1], greater than 64 µg/mL; in the test on Cryptococcus neoformans it was 8 µg/mL. Moreover, the MIC80 was determined as 64 µg/mL in the test with Candida albicans [2] and 8 µg/mL in the test with Candida parapsilosis.

Regarding `C[C@@H](c1ncncc1F)[C@](O)(Cn1cncn1)c1ccc(F)cc1F` [VORICONAZOLE], the MIC80 was 0.125 µg/mL in the test on Trichophyton rubrum; 0.25 µg/mL in the test on Nakaseomyces glabratus; 4 µg/mL with Aspergillus fumigatus; 0.5 µg/mL in the test on Nannizzia gypsea; 0.5 µg/mL with Candida albicans [1]; 0.25 µg/mL with Cryptococcus neoformans. Further, the MIC80 in the test with Candida albicans [2] was 0.25 µg/mL; in the test on Candida parapsilosis, 2 µg/mL.
